Where “and” joins values, the source holds several entries; their conditions need not be identical. Identical values can stand only once.
Assays:
Format in all cases: toxicity, cell-based
[1] = test system: Fibroblast; assay: Multiplex assay against human fibroblast
In short: (§1)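 Values for tubulin, mitochondrial-mass and membrane-permeability phenotypes are per cents of cells with healthy nuclei. These cells were identified by CellPathfinder machine-learning gating of live cells that had been stained at seeding with Hoechst33342, BioTracker Green Microtubule Cytoskeleton Dye, MitoTracker Red and Annexin V Alexa Fluor 680 and imaged on a CQ1 microscope at 37°C and 5% CO2 after compound addition. The gating first set Hoechst high-intensity objects apart from normal cells, then split normal cells into healthy, pyknosed or fragmented nuclei, and pyknosed cells into mitotic or apoptotic.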

[2] = test system: HEK-293T; assay: Multiplex assay against HEK293T; conditions: human; in short: as §1
[3] = test system: U2OS; assay: Multiplex assay against U2OS; conditions: human; in short: as §1
[4] = 12 h, 1 µM, compound concentration 1 uM
[5] = 12 h, 10 µM, compound concentration 10 uM
[6] = 24 h, 1 µM, compound concentration 1 uM
[7] = 24 h, 10 µM, compound concentration 10 uM
[8] = 48 h, 1 µM, compound concentration 1 uM
[9] = 48 h, 10 µM, compound concentration 10 uM

Cc1ccc(-c2ccc(F)cc2COc2ccc(CCC(=O)O)cc2)cc1
Population Apoptotic (%) [1, 4]: 42% and 37% | Population Fragmented Nuclei (%) [1, 4]: 13% and 23% | Population Healthy Nuclei (%) [1, 4]: 64% and 45% | Population Mitotic Cells (%) [1, 4]: 57% and 62% | Population Normal (%) [1, 4]: 99% and 93% | Population Pyknosed Nuclei (%) [1, 4]: 21% and 30% | Population Tubulin-Different-Phenotype (%) [1, 4]: 26% | Total Cell Count [1, 4]: 131 and 148 | Population Apoptotic (%) [1, 5]: 19% and 31% | Population Fragmented Nuclei (%) [1, 5]: 15% and 23% | Population Healthy Nuclei (%) [1, 5]: 67% and 51% | Population Mitotic Cells (%) [1, 5]: 80% and 68% | Population Normal (%) [1, 5]: 99% and 93% | Population Pyknosed Nuclei (%) [1, 5]: 16% and 25% | Population Tubulin-Different-Phenotype (%) [1, 5]: 23% and 38% | Total Cell Count [1, 5]: 125 and 136 | Population Apoptotic (%) [1, 6]: 38% and 62% | Population Fragmented Nuclei (%) [1, 6]: 16% and 25% | Population Healthy Nuclei (%) [1, 6]: 67% and 46% | Population Mitotic Cells (%) [1, 6]: 61% and 37% | Population Normal (%) [1, 6]: 97% and 95% | Population Pyknosed Nuclei (%) [1, 6]: 15% and 27% | Population Tubulin-Different-Phenotype (%) [1, 6]: 23% and 33% | Total Cell Count [1, 6]: 136 and 139 | Population Apoptotic (%) [1, 7]: 47% and 46% | Population Fragmented Nuclei (%) [1, 7]: 9% and 26% | Population Healthy Nuclei (%) [1, 7]: 75% and 53% | Population Mitotic Cells (%) [1, 7]: 52% and 53% | Population Normal (%) [1, 7]: 98% and 92% | Population Pyknosed Nuclei (%) [1, 7]: 15% and 20% | Population Tubulin-Different-Phenotype (%) [1, 7]: 20% and 55% | Total Cell Count [1, 7]: 127 and 136 | Population Apoptotic (%) [1, 8]: 56% and 69% | Population Fragmented Nuclei (%) [1, 8]: 21% and 29% | Population Healthy Nuclei (%) [1, 8]: 62% and 55% | Population Mitotic Cells (%) [1, 8]: 43% and 30% | Population Normal (%) [1, 8]: 96% | Population Pyknosed Nuclei (%) [1, 8]: 15% | Population Tubulin-Different-Phenotype (%) [1, 8]: 24% and 46% | Total Cell Count [1, 8]: 150 and 155 | Population Apoptotic (%) [1, 9]: 72% and 48% | Population Fragmented Nuclei (%) [1, 9]: 11% and 30% | Population Healthy Nuclei (%) [1, 9]: 78% and 45% | Population Mitotic Cells (%) [1, 9]: 27% and 51% | Population Normal (%) [1, 9]: 96% and 92% | Population Pyknosed Nuclei (%) [1, 9]: 9% and 23% | Total Cell Count [1, 9]: 121 and 140 | Population Apoptotic (%) [2, 4]: 42% and 33% | Population Fragmented Nuclei (%) [2, 4]: 6% | Population Healthy Nuclei (%) [2, 4]: 82% and 77% | Population Hoechst High Intensity Objects (%) [2, 4]: 9% | Population Mitochondria Different-Phenotype (%) [2, 4]: 36% and 50% | Population Mitotic Cells (%) [2, 4]: 57% and 66% | Population Normal (%) [2, 4]: 90% | Population Pyknosed Nuclei (%) [2, 4]: 15% | Population Tubulin-Different-Phenotype (%) [2, 4]: 18% | Total Cell Count [2, 4]: 465 and 324 | Population Apoptotic (%) [2, 5]: 32% and 42% | Population Fragmented Nuclei (%) [2, 5]: 10% and 7% | Population Healthy Nuclei (%) [2, 5]: 79% and 83% | Population Hoechst High Intensity Objects (%) [2, 5]: 7% and 6% | Population Mitochondria Different-Phenotype (%) [2, 5]: 46% and 58% | Population Mitotic Cells (%) [2, 5]: 67% and 57% | Population Normal (%) [2, 5]: 92% and 93% | Population Pyknosed Nuclei (%) [2, 5]: 10% and 9% | Population Tubulin-Different-Phenotype (%) [2, 5]: 33% and 15% | Total Cell Count [2, 5]: 329 and 396 | Population Fragmented Nuclei (%) [2, 6]: 10% and 9% | Population Healthy Nuclei (%) [2, 6]: 82% and 80% | Population Hoechst High Intensity Objects (%) [2, 6]: 3% and 7% | Population Mitochondria Different-Phenotype (%) [2, 6]: 16% and 33% | Population Mitotic Cells (%) [2, 6]: 84% and 47% | Population Normal (%) [2, 6]: 96% and 92% | Population Pyknosed Nuclei (%) [2, 6]: 7% and 9% | Population Tubulin-Different-Phenotype (%) [2, 6]: 10% and 13% | Total Cell Count [2, 6]: 688 and 445 | Population Apoptotic (%) [2, 7]: 36% and 51% | Population Fragmented Nuclei (%) [2, 7]: 11% and 6% | Population Healthy Nuclei (%) [2, 7]: 76% and 87% | Population Hoechst High Intensity Objects (%) [2, 7]: 3% | Population Mitochondria Different-Phenotype (%) [2, 7]: 30% and 37% | Population Mitotic Cells (%) [2, 7]: 63% and 48% | Population Normal (%) [2, 7]: 94% and 96% | Population Pyknosed Nuclei (%) [2, 7]: 6% | Population Tubulin-Different-Phenotype (%) [2, 7]: 18% and 13% | Total Cell Count [2, 7]: 397 and 461 | Population Apoptotic (%) [2, 8]: 17% and 36% | Population Fragmented Nuclei (%) [2, 8]: 15% and 14% | Population Healthy Nuclei (%) [2, 8]: 79% and 77% | Population Hoechst High Intensity Objects (%) [2, 8]: 1% and 2% | Population Mitochondria Different-Phenotype (%) [2, 8]: 7% and 18% | Population Mitotic Cells (%) [2, 8]: 82% and 63% | Population Normal (%) [2, 8]: 98% and 97% | Population Pyknosed Nuclei (%) [2, 8]: 5% | Population Tubulin-Different-Phenotype (%) [2, 8]: 8% and 9% | Total Cell Count [2, 8]: 1149 and 631 | Population Apoptotic (%) [2, 9]: 24% and 31% | Population Fragmented Nuclei (%) [2, 9]: 12% and 15% | Population Healthy Nuclei (%) [2, 9]: 78% and 79% | Population Hoechst High Intensity Objects (%) [2, 9]: 2% and 4% | Population Mitochondria Different-Phenotype (%) [2, 9]: 17% and 16% | Population Mitotic Cells (%) [2, 9]: 75% and 68% | Population Normal (%) [2, 9]: 97% and 95% | Population Pyknosed Nuclei (%) [2, 9]: 5% | Population Tubulin-Different-Phenotype (%) [2, 9]: 9% and 8% | Total Cell Count [2, 9]: 713 and 702 | Population Apoptotic (%) [3, 4]: 75% and 100% | Population Fragmented Nuclei (%) [3, 4]: 22% and 17% | Population Healthy Nuclei (%) [3, 4]: 71% and 74% | Population Hoechst High Intensity Objects (%) [3, 4]: 2% | Population Mitochondria Different-Phenotype (%) [3, 4]: 3% and 0% | Population Mitotic Cells (%) [3, 4]: 25% and 0% | Population Normal (%) [3, 4]: 97% | Total Cell Count [3, 4]: 277 and 135 | Population Apoptotic (%) [3, 5]: 75% and 83% | Population Fragmented Nuclei (%) [3, 5]: 31% and 14% | Population Healthy Nuclei (%) [3, 5]: 61% and 75% | Population Hoechst High Intensity Objects (%) [3, 5]: 1% and 2% | Population Mitochondria Different-Phenotype (%) [3, 5]: 2% | Population Mitotic Cells (%) [3, 5]: 25% and 16% | Population Normal (%) [3, 5]: 98% and 97% | Total Cell Count [3, 5]: 238 and 123 | Population Apoptotic (%) [3, 6]: 90% and 100% | Population Fragmented Nuclei (%) [3, 6]: 21% and 20% | Population Healthy Nuclei (%) [3, 6]: 69% and 70% | Population Hoechst High Intensity Objects (%) [3, 6]: 2% and 1% | Population Mitochondria Different-Phenotype (%) [3, 6]: 2% and 0% | Population Mitotic Cells (%) [3, 6]: 10% and 0% | Population Normal (%) [3, 6]: 97% and 98% | Total Cell Count [3, 6]: 340 and 175 | Population Apoptotic (%) [3, 7]: 94% and 93% | Population Fragmented Nuclei (%) [3, 7]: 26% and 22% | Population Healthy Nuclei (%) [3, 7]: 67% | Population Hoechst High Intensity Objects (%) [3, 7]: 1% and 2% | Population Mitochondria Different-Phenotype (%) [3, 7]: 3% and 4% | Population Mitotic Cells (%) [3, 7]: 5% and 6% | Population Normal (%) [3, 7]: 98% and 97% | Total Cell Count [3, 7]: 295 and 160 | Population Apoptotic (%) [3, 8]: 89% and 95% | Population Fragmented Nuclei (%) [3, 8]: 17% and 15% | Population Healthy Nuclei (%) [3, 8]: 74% and 75% | Population Hoechst High Intensity Objects (%) [3, 8]: 2% | Population Mitochondria Different-Phenotype (%) [3, 8]: 2% | Population Mitotic Cells (%) [3, 8]: 10% and 5% | Population Normal (%) [3, 8]: 97% | Total Cell Count [3, 8]: 487 and 242 | Population Apoptotic (%) [3, 9]: 87% and 88% | Population Fragmented Nuclei (%) [3, 9]: 21% and 16% | Population Healthy Nuclei (%) [3, 9]: 70% and 72% | Population Hoechst High Intensity Objects (%) [3, 9]: 2% and 1% | Population Mitochondria Different-Phenotype (%) [3, 9]: 3% | Population Mitotic Cells (%) [3, 9]: 12% and 11% | Population Normal (%) [3, 9]: 97% and 98% | Total Cell Count [3, 9]: 421 and 236

Source: ChEMBL document CHEMBL5724801, “EUbOPEN Chemogenomics Library - Multiplex” (2024)
